Assay results pooled from the literature.
Target: Homeodomain-interacting protein kinase 1 (HIPK1, Homo sapiens, UniProt Q86Z02)

CC(=O)C1=C(C)N(c2cccc(C(F)(F)F)c2)C(=O)N[C@@H]1c1ccc(C#N)nc1 — remaining binding (cell-free assay, competition with immobilised ligand; 1 µM): 72.6%
C[C@@H]1CCN(c2nccc(-c3cnn4ncccc34)n2)C1 — remaining binding (binding; 1 µM): 52%
FC(F)(F)Oc1cccc(-c2cnc3ccc(-c4ccncc4)nn23)c1 — remaining binding (cell-free assay, competition with immobilised ligand; 5 µM): 0.15%
C[C@@H](c1ccc(-n2cnc3c(N)ncnc32)cc1)N1CCc2nn(C)c(Cc3ccccc3)c2C1=O — remaining binding (binding, competition with immobilised ligand; 0.1 µM): 91%
C=CC(=O)N1CCC(C(=O)NCC(=O)N2CCN(c3nc(-c4cnc(N)nc4C(F)F)nc(N4CCOCC4)n3)CC2)CC1 — remaining binding (binding, competition with immobilised ligand; 1 µM): 97%
c1cncc(-c2cccc(Nc3nccc(NC4CCCCC4)n3)c2)c1 — remaining binding (binding, competition with immobilised ligand; 10 µM): 56%
O=C(Nc1c[nH]nc1C(=O)NC1CCNCC1)c1cc(F)cc(F)c1 — remaining binding (binding, competition with immobilised ligand; 1 µM): 33%
CNC(=O)[C@@H]1CC[C@@H](n2c(-c3ccc4cnccc4c3)nc3ccc(C(=O)NCc4cccc(C(N)=O)c4)cc32)C1 — remaining binding (binding, competition with immobilised ligand; 1 µM): 85%
N[C@@H]1CCN(c2nccc(-c3cnn4ncccc34)n2)C1 — remaining binding (binding; 1 µM): 43%
C[C@H](NC(=O)c1cnc2n1[C@](C)(Cc1ccc(C#N)cc1)C(=O)N2c1cc(Cl)c(F)c(Cl)c1)C(=O)NC1(c2ccccn2)CC1 — remaining binding (cell-free assay, competition with immobilised ligand; 1 µM): 97%
CN(C)c1nccc(-c2cnn3ncccc23)n1 — remaining binding (binding; 1 µM): 55%
O=C(c1ccc(Nc2ncc(Cl)c(-c3cc4ccccc4s3)n2)cc1)N1CCC(N2CCCC2)CC1 — remaining binding (binding, competition with immobilised ligand; 1 µM): 1.4%
O=C(O)c1cc(-c2ccc(C3CCNCC3)cc2)c2ccc(-c3ccc(C(F)(F)F)cc3)cc2c1 — remaining binding (cell-free assay, competition with immobilised ligand; 1 µM): 97%
c1cnn2ncc(-c3ccnc(N4CCC45COC5)n3)c2c1 — remaining binding (binding; 1 µM): 29%
Cc1cnc(Nc2ccc(C(=O)N3CCC(N4CCCC4)CC3)cc2)nc1-c1cc2ccccc2s1 — remaining binding (binding, competition with immobilised ligand; 1 µM): 2.2%
CS(=O)(=O)NCC[C@H](NC(=O)c1cncc2c1cnn2-c1ccc(F)cc1)c1ccnc(S(C)(=O)=O)c1 — remaining binding (cell-free assay, competition with immobilised ligand; 1 µM): 100%
COc1cnc(Nc2cccc(S(N)(=O)=O)c2)nc1N1CCN(c2ccccc2)CC1 — remaining binding (binding, competition with immobilised ligand; 1 µM): 98%
Cc1c(C(=O)O)cc(-c2ccc(C3CCNCC3)cc2)c2ccc(-c3ccc(C(F)(F)F)cc3)cc12 — remaining binding (binding, competition with immobilised ligand; 1 µM): 100%
O=C(c1ccc(Nc2ncc(Cl)c(-c3ccc(Cl)s3)n2)cc1)N1CCC(N2CCCC2)CC1 — remaining binding (binding, competition with immobilised ligand; 1 µM): 1.3%
COc1cc(-c2cn(C3CCc4ccccc4N(CC(F)(F)F)C3=O)nn2)ccc1-n1ccc(C)n1 (stereo not drawn) — remaining binding (cell-free assay, competition with immobilised ligand; 1 µM): 96%
CN(CCCC(F)(F)F)c1nccc(-c2cnn3ncccc23)n1 — remaining binding (binding; 1 µM): 70%
